{"source": "ChEMBL document CHEMBL4364341", "about": "“Radiosensitization of Head and Neck Squamous Cell Carcinoma (HNSCC) by a Podophyllotoxin” (ACS Med Chem Lett, 2019)", "key": {"FaDu [1]": {"system": "FaDu", "assay": "Synergistic antiproliferative activity against human FADU cells assessed as reduction in cell viability at 1 uM preincubated for 1 hr followed by irradiation with 2.5 Gy IR and measured after 6 days by MTT assay relative to control", "assay_type": "functional", "details": "light or radiation study", "summary_of_the_method": "(§1)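 FaDu or SCC-25 cells were grown in DMEM with 10% FBS at 37 °C and 5% CO2. They were seeded at 1000 cells/well in 96-well plates for 24 h, then dosed with compound (fresh DMSO stock diluted in medium) or vehicle. After 1 h, X-rays were given with a sliding 5 mm lead shield, so one plate held 0, 2.5, 5 and 10 Gy columns. After 6 days, MTT (0.5 mg/mL, 45 min) was added, then DMSO, and A570 was read. Values were normalised to the unirradiated vehicle control. Fractional inhibition = 1 − surviving fraction.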"}, "FaDu [2]": {"system": "FaDu", "assay": "Synergistic induction of apoptosis in human FADU cells at 0.5 uM followed irradiation with 5Gy IR by annexin V FITC and propidium iodide staining based flow cytometry", "assay_type": "functional, cell-based", "details": "TDE = time-dependent effect", "summary_of_the_method": "(§2)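 FaDu or SCC-25 cells, untreated, given 5 Gy IR, drug, or both. Apoptotic cells measured by annexin V flow cytometry 48 h after treatment. Percentage compared with control by t test.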"}, "SCC-25 [3]": {"system": "SCC-25", "assay": "Synergistic antiproliferative activity against human SCC25 cells assessed as combination index at 0.05 uM preincubated for 1 hr followed by irradiation with 10 Gy IR and measured after 6 days by MTT assay", "assay_type": "functional", "summary_of_the_method": "(§3)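 SCC-25 cells grown in DMEM with 10% FBS at 37 °C, 5% CO2, seeded 1000 cells/well in 96-well plates and left 24 h. Drug in DMSO, diluted in complete medium, added 1 h before X-irradiation. A movable 5 mm lead shield gave 0, 2.5, 5 or 10 Gy on one plate. After 6 days, MTT readout at 570 nm. Combination index by Chou–Talalay from viability data.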"}, "FaDu [4]": {"system": "FaDu", "assay": "Synergistic induction of cell cycle arrest in human FADU cells at 0.5 uM followed by irradiation with 5Gy IR incubated for 6 hrs by propidium iodide staining based flow cytometry", "assay_type": "functional", "summary_of_the_method": "(§4)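 FaDu or SCC-25 cells, untreated, given 5 Gy IR, drug, or drug plus 5 Gy. Cell-cycle distribution by propidium iodide staining and flow cytometry at 6 h and 24 h after treatment. G0/G1, S and G2/M fractions compared with control by t test.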"}, "SCC-25 [5]": {"system": "SCC-25", "assay": "Synergistic antiproliferative activity against human SCC25 cells assessed as combination index at 5 uM preincubated for 1 hr followed by irradiation with 10 Gy IR and measured after 6 days by MTT assay", "assay_type": "functional", "summary_of_the_method": "as §3"}, "SCC-25 [6]": {"system": "SCC-25", "assay": "Synergistic antiproliferative activity against human SCC25 cells assessed as fractional inhibition at 5 uM preincubated for 1 hr followed by irradiation with 10 Gy IR and measured after 6 days by MTT assay (reference value: 0.347)", "assay_type": "functional", "summary_of_the_method": "(§5)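 SCC-25 cells seeded 1000/well in 96-well plates in DMEM/10% FBS and left 24 h. Drug or vehicle added, then after 1 h X-irradiated to 2.5, 5 or 10 Gy on one plate using a shifted lead shield. Plates incubated 6 days, then MTT (0.5 mg/mL, 45 min), DMSO solubilisation, absorbance at 570 nm. Fractional inhibition = 1 − fraction of surviving cells.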"}, "FaDu [7]": {"system": "FaDu", "assay": "Synergistic induction of cell cycle arrest in human FADU cells assessed as decrease in CDK1 at 0.5 uM followed by irradiation with 5 Gy IR incubated for 48 hrs by immunoblot analysis", "assay_type": "functional, cell-based", "summary_of_the_method": "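FaDu cells received drug, 5 Gy IR, or both; vehicle-only controls. Lysates collected after 48 h and immunoblotted with primary antibodies to NRF2, cyclin B1, CDK1, Bax and Bcl-2. Membranes stripped and reprobed for beta-actin as loading control.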"}, "FaDu [8]": {"system": "FaDu", "assay": "Synergistic induction of cell cycle arrest in human FADU cells assessed as decrease in accumulation at G0/G1 phase at 0.5 uM followed irradiation with 5Gy IR incubated for 24 hrs by propidium iodide staining based flow cytometry", "assay_type": "functional", "summary_of_the_method": "as §4"}, "SCC-25 [9]": {"system": "SCC-25", "assay": "Synergistic induction of apoptosis in human SCC25 cells at 0.5 uM followed irradiation with 5Gy IR incubated for 48 hrs by annexin V FITC and propidium iodide staining based flow cytometry", "assay_type": "functional", "summary_of_the_method": "as §2"}, "FaDu [10]": {"system": "FaDu", "assay": "Antiproliferative activity against human FADU cells assessed as fractional inhibition at 5 uM after 6 days in absence of irradiation by MTT assay", "assay_type": "functional", "summary_of_the_method": "as §1"}, "SCC-25 [11]": {"system": "SCC-25", "assay": "Synergistic antiproliferative activity against human SCC25 cells assessed as fractional inhibition at 0.05 uM preincubated for 1 hr followed by irradiation with 5 Gy IR and measured after 6 days by MTT assay (reference value: 0.133)", "assay_type": "functional", "summary_of_the_method": "as §5"}}, "note": "Active and inactive are the calls of the source. The calls are words filed in the database; no cut-off is given here.", "data": [{"smiles": "COc1ccc2c(c1)N(CCO)C1=C(C(=O)OC1)C2c1ccccc1", "note": "(stereo unspecified)", "values": [{"measurement": "inhibition at 1 µM", "setting": "FaDu [1]", "value": 30, "unit": "%"}, {"measurement": "Activity", "setting": "FaDu [2]", "value": "Tde"}, {"measurement": "CI", "setting": "SCC-25 [3]", "value": 1.056}, {"measurement": "Activity", "setting": "FaDu [4]", "value": "inactive"}, {"measurement": "CI", "setting": "SCC-25 [5]", "value": 1.017}, {"measurement": "fractional inhibitory concentration index (FICI)", "setting": "SCC-25 [6]", "value": 0.71}, {"measurement": "Activity", "setting": "FaDu [7]", "value": "Active"}, {"measurement": "Activity", "setting": "FaDu [8]", "value": "Active"}, {"measurement": "fold change (FC)", "setting": "SCC-25 [9]", "value": 7}, {"measurement": "fractional inhibitory concentration index (FICI)", "setting": "FaDu [10]", "value": 0.437}, {"measurement": "fractional inhibitory concentration index (FICI)", "setting": "SCC-25 [11]", "value": 0.05}]}]}
